≈ marks a conversion by molar mass, not a printed value.

Sequence of Lanosterol 14-alpha demethylase (Candida albicans (strain SC5314 / ATCC MYA-2876) (Yeast), UniProt P10613) (P10613 whole entry): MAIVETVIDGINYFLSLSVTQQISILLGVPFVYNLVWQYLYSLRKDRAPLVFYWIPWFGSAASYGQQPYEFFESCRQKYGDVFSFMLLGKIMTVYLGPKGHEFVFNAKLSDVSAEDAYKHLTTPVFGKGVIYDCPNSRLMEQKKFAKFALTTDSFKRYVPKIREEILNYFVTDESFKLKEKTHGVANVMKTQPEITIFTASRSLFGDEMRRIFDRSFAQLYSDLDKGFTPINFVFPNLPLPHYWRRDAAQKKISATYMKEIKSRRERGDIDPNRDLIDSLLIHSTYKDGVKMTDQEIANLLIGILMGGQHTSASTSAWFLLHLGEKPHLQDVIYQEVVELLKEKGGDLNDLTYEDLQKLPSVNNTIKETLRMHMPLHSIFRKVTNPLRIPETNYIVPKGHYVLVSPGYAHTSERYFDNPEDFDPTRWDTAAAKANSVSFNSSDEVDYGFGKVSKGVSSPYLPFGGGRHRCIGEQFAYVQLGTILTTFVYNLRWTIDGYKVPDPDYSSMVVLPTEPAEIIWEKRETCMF

The first data set concerns the target Lanosterol 14-alpha demethylase (Candida albicans (strain SC5314 / ATCC MYA-2876) (Yeast), UniProt P10613). Kind of data set: Inhibition of Candida albicans CYP51 assessed as reduction in [3-3H]lanosterol 14alpha-demethylation at 0.75 uM preincubated for 60 secs followed by NADPH addition measured after 60 mins by RP-HPLC analysis relative to control. Particulars: 1 h. An outline of the steps:
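C. albicans CYP51 expressed in E. coli and purified, 0.5 μM, with 1.0 μM rat NADPH-P450 reductase, dilauroylphosphatidylcholine and isocitrate dehydrogenase/isocitrate regeneration in 50 mM potassium phosphate pH 7.2, 10% glycerol, 0.1% Triton X-100. Substrate 25 μM final; inhibitor:enzyme:substrate 1.5:1:50. 37 °C, started with 100 μM NADPH. Sterols extracted with EtOAc, radio-HPLC. Triplicate, mean ± SD.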
The inhibition is the drop in the measured response relative to a control, in per cent. With `O=C(N[C@@H](Cn1ccnc1)c1ccc(Cl)cc1Cl)c1ccc(-c2nnc(-c3ccc(C(F)(F)F)c(F)c3)o2)cc1`, the inhibition at 0.75 µM came out at 89%.

A further data set has as its target Lanosterol 14-alpha demethylase (Aspergillus) (UniProt B8NUK6+Q9P8R0+G4WW85). The data set can be described thus: Inhibition of Aspergillus fumigatus CYP51 assessed as reduction in [3-3H]eburicol 14alpha-demethylation at 0.75 uM preincubated for 60 secs followed by NADPH addition measured after 60 mins by RP-HPLC analysis relative to control.
Conditions: not given
The procedure, abridged: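 E. coli-expressed, purified CYP51 (0.5 μM) with rat NADPH-P450 reductase (1.0 μM), 100 μM dilauroylphosphatidylcholine, isocitrate dehydrogenase/isocitrate NADPH regeneration, in 50 mM K phosphate pH 7.2 with 10% glycerol and 0.1% Triton X-100. [3-3H]eburicol 25 μM final, inhibitor 0.75 μM final (1.5:1:50 inhibitor:enzyme:substrate), 37 °C. Started with 100 μM NADPH, 60 min, EtOAc extraction, radio-HPLC. Percent inhibition, triplicate, mean ± SD.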
`O=C(N[C@@H](Cn1ccnc1)c1ccc(Cl)cc1Cl)c1ccc(-c2nnc(-c3ccc(C(F)(F)F)c(F)c3)o2)cc1`: the inhibition is 65%.

Test system in another data set: not listed separately
Kind of data set: Lipophilicity, log P of the compound. The conditions noted are these: octanol/water. Type of data set: physicochemical.
As a reminder, the logP is a log measure of how a compound divides between an organic and an aqueous phase. For `O=C(N[C@@H](Cn1ccnc1)c1ccc(Cl)cc1Cl)c1ccc(-c2nnc(-c3ccc(C(F)(F)F)c(F)c3)o2)cc1`, the logP is 5.65.

The target of another data set is T1, Lanosterol 14-alpha demethylase (Aspergillus, UniProt B8NUK6+G4WW85+Q9P8R0).
T1 sequence (B8NUK6 whole entry): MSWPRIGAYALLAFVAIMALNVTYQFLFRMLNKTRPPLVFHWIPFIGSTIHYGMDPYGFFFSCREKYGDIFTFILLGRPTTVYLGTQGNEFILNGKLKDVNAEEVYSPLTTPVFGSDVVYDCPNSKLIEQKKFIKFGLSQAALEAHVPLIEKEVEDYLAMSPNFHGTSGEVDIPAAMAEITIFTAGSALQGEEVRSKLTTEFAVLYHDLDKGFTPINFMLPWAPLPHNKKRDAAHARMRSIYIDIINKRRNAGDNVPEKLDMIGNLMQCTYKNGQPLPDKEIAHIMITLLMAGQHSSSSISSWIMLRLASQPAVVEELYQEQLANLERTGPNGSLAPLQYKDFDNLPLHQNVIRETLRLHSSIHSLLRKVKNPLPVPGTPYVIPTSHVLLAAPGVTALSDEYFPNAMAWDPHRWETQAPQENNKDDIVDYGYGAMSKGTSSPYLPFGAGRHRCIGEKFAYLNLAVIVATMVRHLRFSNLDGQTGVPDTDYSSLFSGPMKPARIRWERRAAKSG
T1 sequence (Q9P8R0 whole entry): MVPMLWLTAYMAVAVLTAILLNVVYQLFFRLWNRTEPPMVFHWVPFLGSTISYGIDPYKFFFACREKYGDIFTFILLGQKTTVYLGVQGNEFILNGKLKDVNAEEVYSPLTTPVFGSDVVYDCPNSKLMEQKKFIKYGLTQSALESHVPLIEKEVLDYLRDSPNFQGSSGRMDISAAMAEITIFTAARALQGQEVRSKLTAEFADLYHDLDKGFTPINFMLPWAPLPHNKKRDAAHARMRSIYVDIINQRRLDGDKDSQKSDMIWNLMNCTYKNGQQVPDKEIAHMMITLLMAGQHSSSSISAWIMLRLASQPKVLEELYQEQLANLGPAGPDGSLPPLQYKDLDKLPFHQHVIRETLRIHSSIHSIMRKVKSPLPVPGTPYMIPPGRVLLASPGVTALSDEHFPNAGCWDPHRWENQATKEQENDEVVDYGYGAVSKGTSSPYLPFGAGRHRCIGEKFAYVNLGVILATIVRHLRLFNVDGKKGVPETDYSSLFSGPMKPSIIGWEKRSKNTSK
T1 sequence (G4WW85 whole entry): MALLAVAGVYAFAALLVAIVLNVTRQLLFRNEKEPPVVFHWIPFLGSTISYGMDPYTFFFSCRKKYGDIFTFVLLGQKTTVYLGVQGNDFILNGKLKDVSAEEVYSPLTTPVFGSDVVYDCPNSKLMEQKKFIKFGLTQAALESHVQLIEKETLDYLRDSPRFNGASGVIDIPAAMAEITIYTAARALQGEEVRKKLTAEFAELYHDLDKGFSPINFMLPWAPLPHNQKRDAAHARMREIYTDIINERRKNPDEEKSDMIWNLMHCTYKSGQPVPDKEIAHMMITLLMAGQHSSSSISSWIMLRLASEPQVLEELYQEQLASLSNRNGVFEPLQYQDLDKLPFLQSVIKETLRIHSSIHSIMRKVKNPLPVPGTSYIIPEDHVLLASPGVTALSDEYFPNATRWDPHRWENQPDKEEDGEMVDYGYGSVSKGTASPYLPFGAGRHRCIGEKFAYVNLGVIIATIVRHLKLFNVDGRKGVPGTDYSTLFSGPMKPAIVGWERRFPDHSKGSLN
The data set can be described thus: Binding affinity to Aspergillus fumigatus CYP51 by spectral titration method. The conditions noted are these: read-out: Kd(app). The procedure, abridged:
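Purified CYP51 at 0.5 μM in 5 cm path cuvettes, titrated from 0.2 mM DMSO stocks over 0.1–0.8 μM ligand. Type II red shift of the Soret band (417 to 424 nm) followed as ΔA (Amax−Amin) in difference spectra. Kd obtained by fitting to the quadratic tight-binding equation using total ligand and enzyme concentrations.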
On to `O=C(N[C@@H](Cn1ccnc1)c1ccc(Cl)cc1Cl)c1ccc(-c2nnc(-c3ccc(C(F)(F)F)c(F)c3)o2)cc1`, for which the Kd stood at 0.055 µM.

Test system in the next data set: not listed separately
Kind of data set: Half life in human liver microsomes at 1 uM preincubated for 5 mins followed by NADPH addition measured up to 45 mins by LC-MS/MS analysis. Type of data set: ADME, microsome. The conditions noted are these: 0.75 h. An outline of the steps:
(§1)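 Pooled liver microsomes (0.5 mg/mL; male CD-1 mouse, male Sprague Dawley rat, or mixed-gender human) with 1 μM compound in 100 mM potassium phosphate pH 7.4, 3 mM MgCl2, 37 °C with shaking. 5 min preincubation, then 1 mM NADPH. Aliquots at 0, 3, 7, 15, 25, 45 min quenched in cold CH3CN with carbamazepine internal standard, then LC/MS/MS. Triplicate; T1/2 = ln2/k from the slope of ln % remaining versus time.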
`O=C(N[C@@H](Cn1ccnc1)c1ccc(Cl)cc1Cl)c1ccc(-c2nnc(-c3ccc(C(F)(F)F)c(F)c3)o2)cc1` had a t1/2 of 3.43 h.

Test system in a further data set: not listed separately
Kind of data set: Half life in Sprague-Dawley rat liver microsomes at 1 uM preincubated for 5 mins followed by NADPH addition measured up to 45 mins by LC-MS/MS analysis. The format is ADME, microsome. Particulars: 0.75 h. An outline of the steps:
as §1
Turning to `O=C(N[C@@H](Cn1ccnc1)c1ccc(Cl)cc1Cl)c1ccc(-c2nnc(-c3ccc(C(F)(F)F)c(F)c3)o2)cc1`, the t1/2 is 1.28 h.

Test system in the next data set: not listed separately
Kind of data set: Half life in CD-1 mouse liver microsomes at 1 uM preincubated for 5 mins followed by NADPH addition measured up to 45 mins by LC-MS/MS analysis. The format is ADME, microsome. Particulars: 0.75 h. An outline of the steps:
as §1
(In general: Liver microsomes are a subcellular fraction often used to study metabolism.)
As for `O=C(N[C@@H](Cn1ccnc1)c1ccc(Cl)cc1Cl)c1ccc(-c2nnc(-c3ccc(C(F)(F)F)c(F)c3)o2)cc1`, the t1/2 was determined as 1.53 h.

Another data set has as its system Aspergillus fumigatus. The data set can be described thus: Antifungal activity against Aspergillus fumigatus 1022 after 48 hrs by CLSI M38-A2 protocol based assay. Type of data set: functional. The conditions noted are these: Aspergillus fumigatus, 1022, 48 h; read-out: MIC100.
With `O=C(N[C@@H](Cn1ccnc1)c1ccc(Cl)cc1Cl)c1ccc(-c2nnc(-c3ccc(C(F)(F)F)c(F)c3)o2)cc1`, the MIC was 0.19 mg/L (≈ 0.322 µM).

The next data set has as its system Aspergillus fumigatus. Kind of data set: Antifungal activity against Aspergillus fumigatus 32820 after 48 hrs by CLSI M38-A2 protocol based assay. The format is functional. The conditions noted are these: Aspergillus fumigatus, 32820, 48 h; read-out: MIC100.
Take `O=C(N[C@@H](Cn1ccnc1)c1ccc(Cl)cc1Cl)c1ccc(-c2nnc(-c3ccc(C(F)(F)F)c(F)c3)o2)cc1`: the MIC came out at 0.09 mg/L (≈ 0.152 µM).

In a further data set the test system is Aspergillus fumigatus. The data set can be described thus: Antifungal activity against Aspergillus fumigatus MYA626 after 48 hrs by CLSI M38-A2 protocol based assay. Type of data set: functional. Particulars: MYA626, 48 h, read-out: MIC100.
For `O=C(N[C@@H](Cn1ccnc1)c1ccc(Cl)cc1Cl)c1ccc(-c2nnc(-c3ccc(C(F)(F)F)c(F)c3)o2)cc1`, the MIC is 0.39 mg/L (≈ 0.661 µM).

Test system in a further data set: not listed separately
The data set can be described thus: in vitro. The conditions noted are these: human, liver microsomes.
The term CLint scaled denotes a measure of how fast metabolising enzymes remove a compound, apart from limits set by blood flow. A higher CLint scaled goes with rapid turnover. Turning to `O=C(N[C@@H](Cn1ccnc1)c1ccc(Cl)cc1Cl)c1ccc(-c2nnc(-c3ccc(C(F)(F)F)c(F)c3)o2)cc1`, the CLint scaled at 0.75 h, 1 µM stood at 0.364 L/h/kg.

Test system in a further data set: not listed separately
Kind of data set: in vitro. Particulars: human, liver microsomes. This is another data set of the same source.
Consider `O=C(N[C@@H](Cn1ccnc1)c1ccc(Cl)cc1Cl)c1ccc(-c2nnc(-c3ccc(C(F)(F)F)c(F)c3)o2)cc1`, for which the CLhep predicted at 0.75 h, 1 µM was 0.244 L/h/kg.

Test system in a further data set: not listed separately
The data set can be described thus: in vitro. The conditions noted are these: Sprague-Dawley, rat, liver microsomes.
`O=C(N[C@@H](Cn1ccnc1)c1ccc(Cl)cc1Cl)c1ccc(-c2nnc(-c3ccc(C(F)(F)F)c(F)c3)o2)cc1` came in with an intrinsic clearance (CLint scaled) at 0.75 h, 1 µM of 2.16 L/h/kg.

Test system in a further data set: not listed separately
Kind of data set: in vitro. The conditions noted are these: Sprague-Dawley, rat, liver microsomes. The source holds these as a separate data set.
On to `O=C(N[C@@H](Cn1ccnc1)c1ccc(Cl)cc1Cl)c1ccc(-c2nnc(-c3ccc(C(F)(F)F)c(F)c3)o2)cc1`, for which the CLhep predicted at 0.75 h, 1 µM is 1.44 L/h/kg.

Test system in another data set: not listed separately
Kind of data set: in vitro. Particulars: CD-1, mouse, liver microsomes.
`O=C(N[C@@H](Cn1ccnc1)c1ccc(Cl)cc1Cl)c1ccc(-c2nnc(-c3ccc(C(F)(F)F)c(F)c3)o2)cc1` gave a CLint scaled at 0.75 h, 1 µM of 3.6 L/h/kg.

Test system in a further data set: not listed separately
Kind of data set: in vitro. The conditions noted are these: CD-1, mouse, liver microsomes. This is another data set of the same source.
Turning to `O=C(N[C@@H](Cn1ccnc1)c1ccc(Cl)cc1Cl)c1ccc(-c2nnc(-c3ccc(C(F)(F)F)c(F)c3)o2)cc1`, the CLhep predicted at 0.75 h, 1 µM was 2.16 L/h/kg.

The values are drawn from ChEMBL document CHEMBL4118269 (J Med Chem, 2018).
